The values below come from ChEMBL document CHEMBL4376807, “Hydroxamic Acid Derivatives of β-Carboline/Hydroxycinnamic Acid Hybrids Inducing Apoptosis and Autophagy through the PI3K/Akt/mTOR Pathways” (J Nat Prod, 2019).

The source made the active and inactive calls. No cut-off for these calls is given here.

The test system of assay [1] is SMMC-7721. Nature of the assay: Antiproliferative activity against human SMMC7721 cells after 72 hrs by MTT assay. In kind it is functional, cell-based. The following applies: SMMC-7721, 72 h.
Assay [2] deals with HepG2. Nature of the assay: Antiproliferative activity against human HepG2 cells after 72 hrs by MTT assay. Conditions: HepG2, 72 h. In kind it is functional, cell-based. (Tetrazolium assays rely on reduction of a dye to a coloured formazan, in cell work by metabolically active cells.)
In assay [3] the test system is Bel-7402. In words: Antiproliferative activity against human Bel7402 cells after 72 hrs by MTT assay. The following applies: Bel-7402, 72 h. In kind it is functional, cell-based.
The target of assay [4] is Histone deacetylase 1 (Homo sapiens, UniProt Q13547). Nature of the assay: Inhibition of HDAC1 (unknown origin) using Boc-Lys (Ac)-AMC as substrate incubated for 60 mins by fluorimetric assay.
Assay [5] concerns Huh-7. Nature of the assay: Antiproliferative activity against human HuH7 cells after 72 hrs by MTT assay. Format: functional, cell-based. The following applies: Huh-7, 72 h.
Assay [6] deals with Histone deacetylase 3 (Homo sapiens, UniProt O15379). In words: Inhibition of human HDAC3 using Boc-Lys (Ac)-AMC as substrate incubated for 60 mins by fluorimetric assay.
Assay [7] concerns the target T1, Protein deacetylase HDAC6 (Homo sapiens, UniProt Q9UBN7).
T1 sequence (Q9UBN7 whole entry): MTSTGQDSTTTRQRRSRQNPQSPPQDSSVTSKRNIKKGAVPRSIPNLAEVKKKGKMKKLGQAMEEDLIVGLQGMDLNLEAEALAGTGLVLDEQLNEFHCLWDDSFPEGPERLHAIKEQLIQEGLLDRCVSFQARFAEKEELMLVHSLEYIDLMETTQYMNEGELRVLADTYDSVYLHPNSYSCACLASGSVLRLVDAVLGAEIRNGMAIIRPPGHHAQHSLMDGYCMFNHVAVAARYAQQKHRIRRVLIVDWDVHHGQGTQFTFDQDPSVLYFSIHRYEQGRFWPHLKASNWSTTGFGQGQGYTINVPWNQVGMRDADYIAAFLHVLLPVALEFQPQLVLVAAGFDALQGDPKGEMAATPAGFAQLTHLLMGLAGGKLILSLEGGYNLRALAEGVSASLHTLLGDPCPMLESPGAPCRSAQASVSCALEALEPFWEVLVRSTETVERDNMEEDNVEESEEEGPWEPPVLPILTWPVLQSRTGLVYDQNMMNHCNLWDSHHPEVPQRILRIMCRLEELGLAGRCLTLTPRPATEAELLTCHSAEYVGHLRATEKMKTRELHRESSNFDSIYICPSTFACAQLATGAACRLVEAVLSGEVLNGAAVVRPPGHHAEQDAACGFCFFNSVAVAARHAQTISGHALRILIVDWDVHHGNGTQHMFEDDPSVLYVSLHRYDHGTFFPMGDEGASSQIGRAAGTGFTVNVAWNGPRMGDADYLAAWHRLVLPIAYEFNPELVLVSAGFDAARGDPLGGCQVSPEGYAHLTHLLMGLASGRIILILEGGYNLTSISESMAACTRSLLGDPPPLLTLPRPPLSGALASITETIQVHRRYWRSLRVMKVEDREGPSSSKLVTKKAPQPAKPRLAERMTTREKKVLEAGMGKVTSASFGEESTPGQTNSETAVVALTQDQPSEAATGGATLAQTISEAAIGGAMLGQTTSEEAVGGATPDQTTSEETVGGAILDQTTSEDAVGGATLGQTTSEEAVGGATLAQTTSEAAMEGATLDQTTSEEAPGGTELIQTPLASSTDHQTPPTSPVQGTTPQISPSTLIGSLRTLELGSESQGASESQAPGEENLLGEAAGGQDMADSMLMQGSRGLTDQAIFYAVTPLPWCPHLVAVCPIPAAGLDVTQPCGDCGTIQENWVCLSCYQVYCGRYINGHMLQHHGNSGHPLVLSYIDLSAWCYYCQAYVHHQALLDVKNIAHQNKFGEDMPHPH
Nature of the assay: Inhibition of human HDAC6 using Boc-Lys (Ac)-AMC as substrate incubated for 60 mins by fluorimetric assay.

The target of assay [8] is T2, Histone deacetylase 8 (Homo sapiens, UniProt Q9BY41).
T2 sequence (Q9BY41 whole entry): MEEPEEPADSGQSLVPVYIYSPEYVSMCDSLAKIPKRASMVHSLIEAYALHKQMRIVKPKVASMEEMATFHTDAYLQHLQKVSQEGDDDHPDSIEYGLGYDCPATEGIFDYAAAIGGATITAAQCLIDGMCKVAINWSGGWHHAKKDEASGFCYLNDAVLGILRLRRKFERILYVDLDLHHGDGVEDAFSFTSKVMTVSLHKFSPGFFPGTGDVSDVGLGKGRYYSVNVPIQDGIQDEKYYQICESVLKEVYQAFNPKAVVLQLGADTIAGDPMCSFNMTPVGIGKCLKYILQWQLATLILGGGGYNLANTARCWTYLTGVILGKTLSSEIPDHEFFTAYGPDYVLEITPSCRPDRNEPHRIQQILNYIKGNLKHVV
In words: Inhibition of human HDAC8 using Boc-Lys (Ac)-AMC as substrate incubated for 60 mins by fluorimetric assay.

Assay [9] is filed under the species Homo sapiens. Nature of the assay: Selectivity ratio of IC50 for HDAC1 (unknown origin) to IC50 for human HDAC6. The method in brief: (§1)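 Recombinant human HDAC1, 3, 6 and 8 (fluorimetric kit) incubated with compound over a range of concentrations and Boc-Lys(Ac)-AMC substrate at 37 °C for 60 min. Reaction quenched with lysine developer; after 30 min, fluorescence read at ex 355/em 460 nm. Inhibition taken relative to control and IC50 fitted; ratios built from these IC50s.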

The species entered for assay [10] is Homo sapiens. Nature of the assay: Selectivity ratio of IC50 for human HDAC3 to IC50 for human HDAC6. The gist of the method:
as §1

Assay [11] deals with Bel-7402. In words: Induction of apoptosis in human Bel7402 cells assessed as annexin-V positive cells at 20 uM after 72 hrs by […] relative to control. Format: functional.
The test system of assay [12] is Bel-7402. In words: Induction of autophagy in human Bel7402 cells assessed as accumulation of autophagic vacuoles at 20 uM after 24 hrs by acridine orange staining based fluorescence microscopic method. In kind it is functional, cell-based. The method in brief: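 Bel7402 cells (10 000) seeded overnight, then exposed alongside vehicle. Stained with acridine orange (1 mg/mL) for 15−20 min. Autophagic vacuoles scored by fluorescence microscopy as red versus green fluorescence at 400×. Representative images from three independent experiments.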

Assay [13] is described as follows: Inhibition of PI3K/AKT/mTOR signaling in human Bel7402 cells assessed as reduction in AKT phosphorylation at 20 uM after 24 to 72 hrs by Western blot analysis. In kind it is cell-based. The gist of the method:
(§2)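 Bel7402 cells (1.5 × 10^5/mL) treated 24 or 72 h. Lysates (0.05 mg/lane) run on 12% SDS-PAGE, transferred to nitrocellulose, blocked with 5% nonfat milk. Probed for phospho-Akt (Ser473), total Akt, phospho-mTOR, total mTOR and β-actin; HRP secondary, chemiluminescent detection. Bands quantified against vehicle control; mean ± SD of three separate assays.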

Assay [14] is described as follows: Inhibition of PI3K/AKT/mTOR signaling in human Bel7402 cells assessed as reduction in mTOR phosphorylation at 20 uM after 24 to 72 hrs by Western blot analysis. In kind it is cell-based. The gist of the method: as §2
In general terms: A western blot detects proteins with antibodies after separation by electrophoresis.

Assay [15] relates to Bel-7402. Nature of the assay: Induction of apoptosis in human Bel7402 cells assessed as annexin-V positive cells at 5 uM after 72 hrs by Annexin-V/PI staining based flow cytometry relative to control. In kind it is functional. The gist of the method: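 Bel7402 cells (10 000) cultured overnight, then exposed to compound at 1.0 or 5.0 μM, or vehicle, for 72 h. Harvested, stained with annexin-V APC and 7-AAD for 15 min. Apoptotic percentage measured by flow cytometry (APC ex 633/em 660 nm; 7-AAD ex 488/em 647 nm). Three separate assays, mean ± SD.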
(In general: In flow cytometry, cells or beads pass a laser one at a time.)

Assay [16] relates to Bel-7402. In words: Induction of apoptosis in human Bel7402 cells assessed as increase in cleaved caspase-3 level at 5 uM after 72 hrs by Western blot analysis. Format: functional, cell-based. The method in brief:
(§3)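 Subconfluent Bel7402 cells (1.5 × 10^5/mL) exposed to vehicle or compound for 72 h, then lysed. Lysates (0.05 mg/lane) run on 12% SDS-PAGE, transferred to nitrocellulose, blocked in 5% nonfat milk. Probed for Bax, Bcl-2, cleaved caspase-3 and cleaved PARP, with HRP secondary and chemiluminescence. Levels normalized to β-actin; three separate assays, mean ± SD.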

For assay [17], the system named is Bel-7402. In words: Induction of apoptosis in human Bel7402 cells assessed as increase in cleaved PARP level at 5 uM after 72 hrs by Western blot analysis. Format: functional, cell-based. The gist of the method:
as §3

The subject of assay [18] is Bel-7402. Nature of the assay: Induction of autophagy in human Bel7402 cells assessed as accumulation of autophagic vacuoles at 5 uM after 24 hrs by acridine orange staining based fluorescence microscopic method. Format: functional, cell-based. The method in brief: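 Bel7402 cells (10 000) cultured overnight, then exposed to compound at 1.0 or 5.0 μM, or vehicle. Stained with 1 mg/mL acridine orange for 15−20 min, then dye removed. Red versus green fluorescence viewed by fluorescence microscopy at 400×. Representative images from three independent experiments.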

For assay [19], the system named is Bel-7402. In words: Induction of autophagy in human Bel7402 cells assessed as upregulation of LC3-2 level at 5 uM after 24 to 72 hrs by Western blot analysis. In kind it is functional, cell-based. The method in brief: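 Bel7402 cells (1.5 × 10^5/mL) exposed to compound at indicated doses, or vehicle, for 24 or 72 h. Lysates (0.05 mg/lane) separated on 12% SDS-PAGE, blotted to nitrocellulose, blocked in 5% milk. Probed with anti-LC3, anti-p62 and anti-beclin-1, HRP secondary, chemiluminescent detection. Levels quantified relative to β-actin; three separate assays, mean ± SD.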

Sequence of Histone deacetylase 1 (Q13547 whole entry): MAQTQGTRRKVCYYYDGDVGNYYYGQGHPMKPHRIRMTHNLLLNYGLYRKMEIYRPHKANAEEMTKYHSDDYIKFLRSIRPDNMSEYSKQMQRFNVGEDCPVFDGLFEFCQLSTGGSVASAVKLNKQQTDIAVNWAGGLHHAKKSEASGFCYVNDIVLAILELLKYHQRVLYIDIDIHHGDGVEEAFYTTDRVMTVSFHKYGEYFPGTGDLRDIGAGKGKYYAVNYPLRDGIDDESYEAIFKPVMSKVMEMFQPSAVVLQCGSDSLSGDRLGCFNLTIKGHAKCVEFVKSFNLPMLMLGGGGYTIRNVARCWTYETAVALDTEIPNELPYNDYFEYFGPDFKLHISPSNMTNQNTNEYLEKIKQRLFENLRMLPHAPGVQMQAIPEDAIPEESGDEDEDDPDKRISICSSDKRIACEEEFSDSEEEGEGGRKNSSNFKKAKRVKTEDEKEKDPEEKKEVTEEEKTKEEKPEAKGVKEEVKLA
Sequence of Histone deacetylase 3 (O15379 whole entry): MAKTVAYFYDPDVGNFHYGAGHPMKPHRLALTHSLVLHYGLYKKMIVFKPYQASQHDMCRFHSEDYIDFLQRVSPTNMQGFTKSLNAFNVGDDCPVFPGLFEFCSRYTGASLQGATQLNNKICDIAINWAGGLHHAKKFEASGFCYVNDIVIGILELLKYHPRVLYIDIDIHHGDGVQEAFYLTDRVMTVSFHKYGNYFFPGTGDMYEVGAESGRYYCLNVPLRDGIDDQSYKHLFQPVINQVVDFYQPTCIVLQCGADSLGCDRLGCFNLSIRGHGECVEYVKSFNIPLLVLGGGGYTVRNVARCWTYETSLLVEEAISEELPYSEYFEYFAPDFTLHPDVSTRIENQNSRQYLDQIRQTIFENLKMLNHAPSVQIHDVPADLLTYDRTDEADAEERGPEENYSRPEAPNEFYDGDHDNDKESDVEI

The term IC50 denotes the concentration that gives 50% inhibition. On to `COc1ccc(-c2nc(NCCCCOc3ccc(/C=C/C(=O)NO)cc3)cc3c2[nH]c2ccccc23)cc1`, for which the IC50 was over 12.5 µM in assay [1], 9.5 µM in assay [2], 8.9 µM in assay [3] and 0.125 µM in [4].
Take `COc1ccc(-c2nc(NCCOc3ccc(/C=C/C(=O)NO)cc3OC)cc3c2[nH]c2ccccc23)cc1`: the IC50 in assay [1] is 4 µM; in assay [2], 4.8 µM; in assay [3] it was 1.8 µM; in [5] it was 2.8 µM; in assay [4], 0.032 µM; in [6], 0.125 µM. Also, the results for the IC50 in [7] and in [8] were 0.017 µM and over 1 µM, respectively. Moreover, the Ratio IC50 is 2 in [9] and 7 to 11 in assay [10].
Turning to `COc1ccc(-c2nc(NCCOc3ccc(/C=C/C(=O)NO)cc3)cc3c2[nH]c2ccccc23)cc1`, the IC50 in assay [1] is 6.3 µM; in assay [2] it was 5.8 µM; in [3], 5.2 µM; in assay [4] it was 0.075 µM.
Turning to `COc1ccc(-c2nc(NCCCCOc3ccc(/C=C/C(=O)NO)cc3OC)cc3c2[nH]c2ccccc23)cc1`, the IC50 in assay [1] is 7.1 µM; in assay [2] it was 5.3 µM; in assay [3], 4.6 µM; in [5] it was 6.2 µM; in [4] it was 0.061 µM.
Consider `COc1ccc(-c2nc(NCCCOc3ccc(/C=C/C(=O)NO)cc3)cc3c2[nH]c2ccccc23)cc1`, for which the IC50 in [1] worked out at 4.1 µM; in assay [2], 3.4 µM; in [3] it was 4 µM; in [4], 0.057 µM.
In turn, `COc1ccc2c(c1)[nH]c1c(C)nccc12` [HARMINE] returned an IC50 in assay [4] of over 1 µM. Also, the Activity in [11] came out at 36.1%. Moreover, in [12], the outcome was Active. Moreover, the inhibition entry in assay [13] and in [14] was “Active” each time.
With `O=C(CCCCCCC(=O)Nc1ccccc1)NO` [VORINOSTAT], the Activity in [15] was 45.4%. Further, the result in [16], in assay [17], in assay [18] and in assay [19] was Active.
